Results on 7 compounds are retold here after ChEMBL document CHEMBL1124149 (1988).

In brackets after ≈: the same amount, converted by molar mass.

The test system of the assay is Vaccinia virus. Briefly: In vitro minimum inhibitory concentration to inhibit VV-induced cytopathogenicity in PRK cells by 50%. Format: functional. The conditions noted are these: Orthopoxvirus vaccinia. The method in brief: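 Antiviral read-out was virus-induced cytopathogenicity in primary rabbit kidney (PRK) cell cultures. The value is the compound concentration needed to reduce cytopathogenicity by 50%.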
(In general: Damage to the host cells serves as the signal in cytopathic effect assays.)
Turning to `Cn1c(N)nc2c(ncn2COCCO)c1=O`, the MIC was greater than 400 µg/mL.
Take `Cc1cn2c([O-])c3c(nc2n1)[n+](COCCO)cn3C`: the MIC is greater than 400 µg/mL.
As for `Cc1cn2c(O)c3ncn(COCCO)c3nc2n1`, the MIC was greater than 400 µg/mL.
Take `Cc1cn2c(=O)c3ncn(COCCO)c3nc2n1C`: the MIC was greater than 400 µg/mL.
With `CNc1nc(O)c2ncn(COCCO)c2n1`, the MIC is greater than 400 µg/mL.
As for `Cn1c[n+](COCCO)c2nc(N)nc([O-])c21.O=S(=O)(O)O`, the MIC was greater than 400 µg/mL.
On to `Nc1nc2c(ncn2COCCO)c(=O)[nH]1` [ACYCLOVIR], for which the MIC amounted to 150 µg/mL (≈ 666 µM).
